PvdQ acylase: P. aeruginosa PvdQ acylase inhibitors, primary screen, biochemical, fluorescence, plate reader and imaging, single point; purified PvdQ acylase; AID 488965, 2010; 0.063% of 340,000 active; inhibition, % at 10 µM; in the data active = inhibition above about 30%, passing the limit was not always enough;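 also: 0% = vehicle neutral wells and 100% = reference inhibitor wells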
beta cell repl: inducers of MIN6 beta-cell proliferation, primary screen, ATP luminescence, uHTS; 0.29% of 330,000 active; proliferation, % at 10 µM; AID 2380, 2010; MIN6 cells proliferation, ATPlite luminescence, 48 h; cells starved in 0.2% serum; 100% = growth in 10% serum;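 active = compounds whose signal lies at least 3.5 SD above the mean of all wells on their plate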;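 also: 0% = DMSO-treated cells in low-serum medium and 100% = 10% serum control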
IMP-1 inhibitor: IMP-1 metallo-beta-lactamase inhibitors, primary screen, biochemical, epi-absorbance readout, Pseudomonas aeruginosa enzyme; purified IMP-1, nitrocefin hydrolysis, epi-absorbance fluorescence; inhibition, % at 5.6 µM; 0.45% of 290,000 active;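 active = inhibition above the mean plus 3 SD of all compounds in the same screening run, cut at about 4.5% in these data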;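 also: 0% = IMP-1 with DMSO and 100% = DMSO wells lacking enzyme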
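Assay system: purified recombinant IMP-1 beta-lactamase. Input: IMP-1 0.2 nM before substrate addition. Buffer or medium: Zinc- and detergent-supplemented HEPES buffer, pH 7.1. Schedule: 25 °C, 15 min preincubation, 25 min reaction. Signal: Epi-absorbance fluorescence, 480 nm excitation, 530 nm emission. Evaluation: percent inhibition from optical density relative to buffer-blank wells.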
ATG4B inh: ATG4B protease inhibitors, primary screen, biochemical, fluorescence, uHTS; ATG4B cleavage of LC3-PLA2, NBD-HPC fluorescence, 1 h; 0.51% of 340,000 active; Cysteine protease ATG4B (Homo sapiens), Q9Y4P1; inhibition, % at 8.33 µM; AID 504462, 2011; in the data active = inhibition above about 40%
Target sequence (Q9Y4P1 whole entry, looked up): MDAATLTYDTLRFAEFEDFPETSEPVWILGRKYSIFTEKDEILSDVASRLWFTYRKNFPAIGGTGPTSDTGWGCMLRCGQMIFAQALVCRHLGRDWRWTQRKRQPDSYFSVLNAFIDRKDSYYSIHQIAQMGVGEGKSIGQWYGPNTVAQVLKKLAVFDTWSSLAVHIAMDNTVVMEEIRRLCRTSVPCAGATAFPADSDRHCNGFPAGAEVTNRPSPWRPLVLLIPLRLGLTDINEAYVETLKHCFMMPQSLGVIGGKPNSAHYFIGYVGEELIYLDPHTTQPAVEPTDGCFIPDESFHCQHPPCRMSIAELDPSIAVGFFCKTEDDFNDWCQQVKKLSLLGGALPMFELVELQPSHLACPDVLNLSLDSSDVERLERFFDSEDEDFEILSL
HKDC1 inhibitor: HKDC1 hexokinase inhibitors, primary screen, biochemical, fluorescence, uHTS; Q2TB90; recombinant HKDC1, G6PDH/diaphorase resazurin coupled fluorescence; inhibition, % at 20 µM; 0.16% of 340,000 active;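 active = inhibition above about 35% when tested at 20 µM, limit read from the data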;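 also: plate controls were DMSO wells with enzyme for no effect and DMSO wells lacking enzyme for full effect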
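Assay system – recombinant HKDC1 (HK5) hexokinase enzyme, produced in-house · Input – HKDC1 at 5 µg/mL · Reagent – glucose plus 1 mM ATP as hexokinase substrates · Timing – 90 min reaction incubation at room temperature, dark · Measured by – G6PDH/diaphorase-coupled fluorescence, 1 mM NADP, 100 µM resazurin, 525/613 nm · Benchmarks – DMSO-enzyme wells negative, buffer-substituted wells positive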
VIM-2 inh: VIM-2 metallo-beta-lactamase inhibitors, primary screen, biochemical, epi-absorbance readout, Pseudomonas aeruginosa enzyme; purified VIM-2, nitrocefin hydrolysis, epi-absorbance fluorescence; inhibition, % at 5.6 µM; 0.89% of 290,000 active; AID 1527, 2009;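 active = inhibition above the mean of all tested compounds plus 3 SD, cutoff set per screening run, cut at about 7.5% in these data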;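 also: red hydrolysis product quenches plate fluorescence so inhibitors raise well fluorescence; 0% = enzyme with DMSO and 100% = DMSO without enzyme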
ATG4B conf: ATG4B protease inhibitors, retest, confirmation, biochemical, fluorescence, single concentration. shares compounds with ATG4B inh. ATG4B protease fluorescent substrate cleavage assay. inhibition, % at 8.33 µM. 92% of 320 active. AID 504757, 2011; in the data active = inhibition above about 39%
PLA2 counter: PLA2 enzyme inhibition, counter-screen for ATG4B inhibitor project, biochemical, single concentration, uHTS hits; shares compounds with ATG4B inh; purified PLA2, NBD-C6-HPC fluorescence, 45 min; inhibition, % at 8.33 µM; 66% of 1,600 active; AID 588402, 2011; in the data active = inhibition above about 50%
Target sequence (P04054 whole entry, looked up): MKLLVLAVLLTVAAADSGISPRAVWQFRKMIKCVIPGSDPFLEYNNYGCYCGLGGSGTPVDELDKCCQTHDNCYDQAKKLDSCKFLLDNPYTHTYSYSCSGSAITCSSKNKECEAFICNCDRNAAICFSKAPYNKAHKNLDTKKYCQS
Starred values were filed as active, the others as inactive. The list is not random: actives were taken first. Their share in the collection is about 2%.

How did COC(=O)[C@]1(C)N[C@H](CN(C)S(=O)(=O)c2ccc(OC)cc2)[C@@H]2C(=O)N(C)C(=O)[C@@H]21 do in these assays?
PvdQ acylase: -6; beta cell repl: -2; ATG4B inh: 2; HKDC1 inhibitor: -4

What do the screens show for `COC(=O)c1ccccc1NC(=O)[C@@H]1CCC(=O)N1C1OC(=O)c2c1ccc(OC)c2OC` (stereo partly drawn)?
PvdQ acylase: -9; beta cell repl: 6; IMP-1 inhibitor: -1; ATG4B inh: -10; HKDC1 inhibitor: -7; VIM-2 inh: -1

How did CC(/C=C1\SC(=S)N(NS(=O)(=O)c2ccc(C)cc2)C1=O)=C\c1ccccc1 do in these assays?
PvdQ acylase: -9; beta cell repl: -4; IMP-1 inhibitor: -4; ATG4B inh: 62*; HKDC1 inhibitor: 14; VIM-2 inh: -4; PLA2 counter: 72*

What do the screens show for `COc1cc(C(=O)NCC(=O)N/N=C/c2ccc(-c3cccc([N+](=O)[O-])c3)o2)cc(OC)c1OC`?
PvdQ acylase: -4; beta cell repl: -1; IMP-1 inhibitor: -4; ATG4B inh: 10; HKDC1 inhibitor: 1; VIM-2 inh: -2

Results for CCOC(=O)c1c(S(=O)(=O)NCCc2ccc(OC)c(OC)c2)c(C)n(C)c1C ?
PvdQ acylase: 6; beta cell repl: -2; IMP-1 inhibitor: 2; ATG4B inh: -6; HKDC1 inhibitor: 0; VIM-2 inh: 2

What do the screens show for `COc1ccc(C(=O)Nc2cccc(/C=C(\CCC(=O)O)c3nc4ccccc4s3)c2)cc1`?
PvdQ acylase: -7; beta cell repl: -3; IMP-1 inhibitor: -2; ATG4B inh: 59*; HKDC1 inhibitor: 5; VIM-2 inh: 1; PLA2 counter: 74*

How did COC(=O)c1ccc(COC(=O)c2ccc(SC)cc2OC)cc1 do in these assays?
PvdQ acylase: -15; beta cell repl: -3; IMP-1 inhibitor: -3; ATG4B inh: -14; HKDC1 inhibitor: 4; VIM-2 inh: -3

What do the screens show for `CCOC(=O)c1c(NC(=O)C(C)Sc2nnc(C)c(=O)[nH]2)sc2c1CCCC2` (stereo not drawn)?
PvdQ acylase: -6; beta cell repl: 1; IMP-1 inhibitor: -3; ATG4B inh: 62*; HKDC1 inhibitor: 4; VIM-2 inh: -1; PLA2 counter: 65*

How did COc1ccc(-c2c(C#N)sc(C(N)=O)c2-c2ccc(OC)cc2)cc1 do in these assays?
PvdQ acylase: -4; beta cell repl: -1; IMP-1 inhibitor: 2; ATG4B inh: 82*; HKDC1 inhibitor: 1; VIM-2 inh: 0; PLA2 counter: 85*

Results for O=C(Nc1ccccc1Oc1ccsc1C(=O)O)c1ccccc1F ?
PvdQ acylase: 7; beta cell repl: 2; IMP-1 inhibitor: -3; ATG4B inh: 9; HKDC1 inhibitor: -6; VIM-2 inh: 3

Results for NC(=O)CSc1nnc(CSc2ncccn2)n1-c1ccccc1 ?
PvdQ acylase: -16; beta cell repl: -1; IMP-1 inhibitor: 1; ATG4B inh: 1; HKDC1 inhibitor: -4; VIM-2 inh: 0

Results for CCOc1ccc(/C=N/Nc2cc(=O)n(C)c(=O)n2C)cc1 ?
PvdQ acylase: -13; beta cell repl: 0; IMP-1 inhibitor: -3; ATG4B inh: -3; HKDC1 inhibitor: 4; VIM-2 inh: -3

What do the screens show for `Nc1nc(Cl)cc(Oc2ccc([N+](=O)[O-])cc2)n1`?
PvdQ acylase: -21; beta cell repl: 5; IMP-1 inhibitor: -4; ATG4B inh: -3; HKDC1 inhibitor: -1; VIM-2 inh: -3

How did Cc1cc(OC(=O)c2cccs2)ccc1C(C)C do in these assays?
PvdQ acylase: -15; beta cell repl: -1; IMP-1 inhibitor: 0; ATG4B inh: 42*; HKDC1 inhibitor: -1; VIM-2 inh: -3; ATG4B conf: 49*; PLA2 counter: 47

What do the screens show for `Cc1cc(NS(=O)(=O)c2ccc(Nc3nc(-c4ccc(C)c(C)c4)cs3)cc2)no1`?
PvdQ acylase: -3; beta cell repl: 0; IMP-1 inhibitor: -2; ATG4B inh: 44*; HKDC1 inhibitor: -7; VIM-2 inh: -6; ATG4B conf: 71*; PLA2 counter: 38

What do the screens show for `CCn1nc([N+](=O)[O-])c(C(C#N)c2nc3ccccc3n2C)c(Cl)c1=O` (stereo not drawn)?
PvdQ acylase: -1; beta cell repl: 0; IMP-1 inhibitor: -4; ATG4B inh: 72*; HKDC1 inhibitor: -4; VIM-2 inh: -3; PLA2 counter: 75*

Results for COC(=O)c1ccc(CCc2cc(O)ccc2O)cc1 ?
PvdQ acylase: -11; ATG4B inh: -7; HKDC1 inhibitor: 27

How did O=S(=O)(c1ccc(Br)s1)N1CCc2ccccc2C1 do in these assays?
PvdQ acylase: -4; beta cell repl: -1; IMP-1 inhibitor: -8; ATG4B inh: 57*; HKDC1 inhibitor: -5; VIM-2 inh: -2; PLA2 counter: 27

How did CCOC(=O)c1sc2ccccc2c1NC(=O)c1coc2ccccc2c1=O do in these assays?
PvdQ acylase: -2; beta cell repl: -6; IMP-1 inhibitor: -1; ATG4B inh: 53*; HKDC1 inhibitor: 8; VIM-2 inh: -2; PLA2 counter: 43

What do the screens show for `Cc1sc2nc(C3CC3)nc(N3CCN(C(=O)c4ccc(F)cc4)CC3)c2c1C`?
PvdQ acylase: -7; beta cell repl: -1; IMP-1 inhibitor: -3; ATG4B inh: 62*; HKDC1 inhibitor: 2; VIM-2 inh: 5; PLA2 counter: 78*

How did CC1(C)Cc2c(cnn2-c2ccccc2)-c2c1c1ccccc1n2CC(O)CBr (stereo not drawn) do in these assays?
PvdQ acylase: -13; beta cell repl: -4; IMP-1 inhibitor: -3; ATG4B inh: 48*; HKDC1 inhibitor: 0; VIM-2 inh: -1; PLA2 counter: 57*

Results for O=C(NNc1ccc(C2CCCCC2)cc1)C(O)(c1ccccc1)c1cccs1 (stereo not drawn) ?
PvdQ acylase: 1; beta cell repl: -6; IMP-1 inhibitor: -2; ATG4B inh: 67*; HKDC1 inhibitor: 3; VIM-2 inh: 1; PLA2 counter: 70*
